Data from ChEMBL document CHEMBL1151976, “Bioactive sulfated sesterterpene alkaloids and sesterterpene sulfates from the marine sponge Fasciospongia sp” (J Nat Prod, 2009).
Values after ≈ are worked out from the molar mass of the structure shown. Active and inactive are the calls of the source. The rule behind the calls is not given here.

Tests used:
MCF7 [1] = assay: Cytotoxicity against human MCF7 cells at 20 ug/ml after 72 hrs by SRB assay; format: functional, cell-based
Outline: (§1)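 Single-concentration screen at 20 µg/mL. Cells seeded at 10^6 cells/mL in 96-well plates, sample added in 10% DMSO, incubated 72 h at 37 °C. Viability by sulforhodamine B staining, compared with a 0.5% DMSO-treated control.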

LNCaP [2] = assay: Cytotoxicity against human LNCAP cells at 20 ug/ml after 72 hrs by SRB assay; format: functional, cell-based; outline: as §1
Lu1 [3] = assay: Cytotoxicity against human Lu1 cells at 20 ug/ml after 72 hrs by SRB assay; format: functional, cell-based; outline: as §1
Streptomyces [4] = assay: Antimicrobial activity against Streptomyces 85E assessed as inhibition of hyphae formation at 20 ug/disk after 30 hrs; format: functional; details: read-out: IZ
Outline: (§2)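 Streptomyces 85E mycelial fragments spread as a lawn on minimal medium ISP 4 agar. Compounds in MeOH loaded onto 7 mm filter disks, air-dried, placed on plates, incubated 30 °C for 30 h. Read-out: clear or bald (hyphae-free) zone diameter around the disk; >9 mm counted active. Surfactin positive control, MeOH negative control; run in duplicate.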

Streptomyces [5] = assay: Antimicrobial activity against Streptomyces 85E assessed as inhibition of hyphae formation at 10 ug/disk after 30 hrs; format: functional; details: read-out: IZ; outline: as §2
Streptomyces [6] = assay: Antimicrobial activity against Streptomyces 85E assessed as inhibition of hyphae formation at 5 ug/disk after 30 hrs; format: functional; details: for zone of inhibition at 5 µg/disc: read-out: IZ; outline: as §2
Streptomyces [7] = assay: Antimicrobial activity against Streptomyces 85E assessed as inhibition of hyphae formation at 2.5 ug/disk after 30 hrs; format: functional; outline: as §2
MCF7 [8] = assay: Cytotoxicity against human MCF7 cells after 72 hrs by SRB assay; format: functional, cell-based; details: MCF7, 72 h
Outline: (§3)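 Cells seeded at 10^6 cells/mL in 96-well plates. Six serial dilutions of sample in 10% DMSO added in triplicate. Incubated 72 h at 37 °C; viability measured by sulforhodamine B staining. IC50 is the concentration giving 50% growth inhibition relative to 0.5% DMSO-treated control, averaged over two independent experiments.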

LNCaP [9] = assay: Cytotoxicity against human LNCAP cells after 72 hrs by SRB assay; format: functional, cell-based; outline: as §3
Lu1 [10] = assay: Cytotoxicity against human Lu1 cells after 72 hrs by SRB assay; format: functional, cell-based; details: Lu1, 72 h; outline: as §3
HeLa = assay: Cytotoxicity against human HeLa cells after 72 hrs by SRB assay; format: functional, cell-based

## C[C@H]1CC[C@H]2C(=CCCC2(C)C)[C@@]1(C)CCC(CCCC1=CCN(CCCCNC(=N)N)C1=O)COS(=O)(=O)O (stereo not given in full) [FASCIOSPONGINE C]
MCF7 [1]
  Activity: Not toxic
LNCaP [2]
  Activity: Not toxic
Lu1 [3]
  Activity: Not toxic
Streptomyces [4]
  zone of inhibition at 20 µg/disc: 14 mm
Streptomyces [5]
  zone of inhibition at 10 µg/disc: 13 mm
Streptomyces [6]
  inhibition zone (IZ): inactive
Streptomyces [7]
  inhibition zone (IZ): inactive

## C[C@H]1CC[C@H]2C(=CCCC2(C)C)[C@@]1(C)CCC(CCCC1=CC(=O)N(CCc2c[nH]cn2)C1=O)COS(=O)(=O)O (stereo not given in full) [19-OXOFASCIOSPONGINE A]
MCF7 [8]
  IC50: 13.4 µM
LNCaP [9]
  IC50: 21.8 µM
Lu1 [10]
  IC50: 5 µM
Streptomyces [4]
  zone of inhibition at 20 µg/disc: 25 mm
Streptomyces [5]
  zone of inhibition at 10 µg/disc: 20 mm
Streptomyces [6]
  zone of inhibition at 5 µg/disc: 16 mm
Streptomyces [7]; read-out: IZ
  zone of inhibition at 2.5 µg/disc: 14 mm

## C[C@H]1CC[C@H]2C(=CCCC2(C)C)[C@@]1(C)CCC(CCCc1ccoc1)COS(=O)(=O)O (stereo not given in full) [HALISULFATE 7]
MCF7 [1]
  Activity: Not toxic
LNCaP [2]
  Activity: Not toxic
Lu1 [3]
  Activity: Not toxic
HeLa
  IC50: 16 µg/mL (≈ 35.3 µM)
Streptomyces [4]
  zone of inhibition at 20 µg/disc: 18 mm
Streptomyces [5]
  zone of inhibition at 10 µg/disc: 15 mm
Streptomyces [6]
  inhibition zone (IZ): inactive
Streptomyces [7]
  inhibition zone (IZ): inactive

## C[C@H]1CC[C@H]2C(=CCCC2(C)C)[C@@]1(C)CCC(CCCC1=CCN(CCc2c[nH]cn2)C1=O)COS(=O)(=O)O (stereo not given in full) [FASCIOSPONGINE A]
MCF7 [1]
  Activity: Not toxic
LNCaP [2]
  Activity: Not toxic
Lu1 [3]
  Activity: Not toxic
Streptomyces [4]
  zone of inhibition at 20 µg/disc: 18 mm
Streptomyces [5]
  zone of inhibition at 10 µg/disc: 16 mm
Streptomyces [6]
  zone of inhibition at 5 µg/disc: 14 mm
Streptomyces [7]
  inhibition zone (IZ): inactive

## C[C@H]1CC[C@H]2C(=CCCC2(C)C)[C@@]1(C)CCC(CCCC1=CC(=O)OC1O)COS(=O)(=O)O (stereo not given in full)
MCF7 [1]
  Activity: Not toxic
LNCaP [2]
  Activity: Not toxic
Lu1 [3]
  Activity: Not toxic
Streptomyces [4]
  zone of inhibition at 20 µg/disc: 19 mm
Streptomyces [5]
  zone of inhibition at 10 µg/disc: 13 mm
Streptomyces [6]
  inhibition zone (IZ): inactive
Streptomyces [7]
  inhibition zone (IZ): inactive

## C[C@H]1CC[C@H]2C(=CCCC2(C)C)[C@@]1(C)CCC(CCCC1=CC(=O)N(CCc2c[nH]cn2)C1)COS(=O)(=O)O (stereo not given in full) [FASCIOSPONGINE B]
MCF7 [1]
  Activity: Not toxic
LNCaP [2]
  Activity: Not toxic
Lu1 [3]
  Activity: Not toxic
Streptomyces [4]
  zone of inhibition at 20 µg/disc: 19 mm
Streptomyces [5]
  zone of inhibition at 10 µg/disc: 17 mm
Streptomyces [6]
  zone of inhibition at 5 µg/disc: 15 mm
Streptomyces [7]
  inhibition zone (IZ): inactive

## C[C@H]1CC[C@H]2C(=CCCC2(C)C)[C@@]1(C)CCC(CCCC1=CC(=O)OC1)COS(=O)(=O)O (stereo not given in full) [HALISULFATE 9]
MCF7 [1]
  Activity: Not toxic
LNCaP [2]
  Activity: Not toxic
Lu1 [3]
  Activity: Not toxic
Streptomyces [4]
  zone of inhibition at 20 µg/disc: 16 mm
Streptomyces [5]
  zone of inhibition at 10 µg/disc: 14 mm
Streptomyces [6]
  inhibition zone (IZ): inactive
Streptomyces [7]
  inhibition zone (IZ): inactive
